Experimental findings from ChEMBL document CHEMBL1149162 (J Med Chem, 2004) are described below.

For assay [1], the target named is T1, D(4) dopamine receptor (Homo sapiens, UniProt P21917).
T1 sequence (P21917 whole entry): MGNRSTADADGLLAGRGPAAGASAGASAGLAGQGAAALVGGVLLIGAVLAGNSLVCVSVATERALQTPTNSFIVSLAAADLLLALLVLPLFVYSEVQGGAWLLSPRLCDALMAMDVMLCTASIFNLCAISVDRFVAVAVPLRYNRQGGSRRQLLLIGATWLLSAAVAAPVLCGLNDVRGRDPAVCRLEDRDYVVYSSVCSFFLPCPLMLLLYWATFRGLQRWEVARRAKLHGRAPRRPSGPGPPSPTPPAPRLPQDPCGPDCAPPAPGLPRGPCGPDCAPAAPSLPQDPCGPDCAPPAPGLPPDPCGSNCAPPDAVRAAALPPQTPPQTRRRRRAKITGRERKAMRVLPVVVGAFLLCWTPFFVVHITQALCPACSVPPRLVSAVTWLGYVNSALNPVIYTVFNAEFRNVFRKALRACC
The experiment in a line: Effective concentration against human Dopamine receptor D4.

For assay [2], the target named is T2, D(4) dopamine receptor (Homo sapiens) (UniProt P21917).
T2 sequence (whole entry): T1 sequence (P21917 whole entry)
Nature of the assay: D4 efficacy against human Dopamine receptor D4 expressed in HEK293 cells. It is filed as functional, cell-based.

The target in assay [3] is T1, D(4) dopamine receptor. The experiment in a line: Binding affinity against human Dopamine receptor D4 by [3H]-spiperone displacement.
Assay [4] addresses T2, D(4) dopamine receptor (Homo sapiens). The experiment in a line: D4 efficacy was measured using recombinant human D4 receptor expressed in HEK293 cells. It is filed as functional, cell-based. In short, it runs like this: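 Human D4.4 coexpressed with Gαq05 in HEK293 cells, plated 20 000 cells/well and cultured 2 days. Cells loaded 1 h at room temperature with 4 μM Fluo-4 plus 0.04% Pluronic F-127 in DPBS, washed four times. Compound added on FLIPR and calcium fluorescence recorded for 3 min. Data normalized to 10 μM dopamine response. EC50 is concentration giving 50% signal. n ≥ 3, ±SEM.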

For a further assay, the target named is D(2) dopamine receptor (Homo sapiens, UniProt P14416). The experiment in a line: Binding affinity against human Dopamine receptor D2 using [3H]spiperone as radioligand.
In assay [5] the target is T1, D(4) dopamine receptor. The experiment in a line: D4 efficacy was measured using recombinant human Dopamine receptor D4 expressed in HEK293 cells. It is filed as cell-based. In short, it runs like this:
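Human D4.4 co-expressed with Gαq05 in HEK293 cells, seeded at 20 000 cells/well and cultured 2 days. Loaded 1 h at room temperature with 4 μM Fluo-4 and 0.04% Pluronic F-127 in DPBS, then washed. Compound added on FLIPR and calcium fluorescence read for 3 min. EC50 is the concentration giving 50% signal; efficacy is % activation relative to 10 μM dopamine; n ≥ 3.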

pEC50, pKi: −log10 of the molar value. A value given as a limit tells only on which side of the number the result lay.

Chain of D(2) dopamine receptor (P14416 whole entry): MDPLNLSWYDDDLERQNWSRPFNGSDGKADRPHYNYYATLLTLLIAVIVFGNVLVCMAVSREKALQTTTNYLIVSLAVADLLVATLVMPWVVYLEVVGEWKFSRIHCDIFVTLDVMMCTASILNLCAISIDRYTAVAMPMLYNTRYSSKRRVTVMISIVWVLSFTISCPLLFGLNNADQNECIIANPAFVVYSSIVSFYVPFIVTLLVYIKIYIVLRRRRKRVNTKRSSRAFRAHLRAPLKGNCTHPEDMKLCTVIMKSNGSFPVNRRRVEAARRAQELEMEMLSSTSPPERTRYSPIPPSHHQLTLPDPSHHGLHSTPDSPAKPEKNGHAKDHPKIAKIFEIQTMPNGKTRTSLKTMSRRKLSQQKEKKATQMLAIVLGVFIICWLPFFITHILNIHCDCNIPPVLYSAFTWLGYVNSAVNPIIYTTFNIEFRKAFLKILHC

Consider `c1ccc(N2CCN(Cc3nc4ccccc4[nH]3)CC2)cc1`, for which, at D(4) dopamine receptor [1], the pEC50 (as a rule, −log10 of the EC50, conventionally taken in molar units) is 8.00. In addition, the Efficacy in assay [2] came to 37.5%. In addition, the pKi (in general, the negative decadic logarithm of the Ki, by convention in mol/L) on D(4) dopamine receptor [3] was 7.28.

`Clc1cccc(N2CCN(Cc3nc4ccccc4[nH]3)CC2)c1`: the Efficacy in assay [4] is 3.8%. The pKi was below 5.00 at D(2) dopamine receptor and 8.02 at D(4) dopamine receptor [3].

Regarding `Clc1ccc(N2CCN(Cc3nc4ccccc4[nH]3)CC2)cc1`, the Efficacy in assay [2] is 4.7%. Further, the negative-log Ki (pKi) at D(2) dopamine receptor was below 5.00; on D(4) dopamine receptor [3], 7.83.

`c1ccc(N2CCN(Cc3nc4ccccc4[nH]3)CC2)nc1` [ABT-724]: the pEC50 at D(4) dopamine receptor [5] is 7.91. At D(4) dopamine receptor [3], this compound had a negative-log Ki (pKi) of 6.78.

Regarding `Clc1ccc(N2CCN(Cc3cc4ccccn4n3)CC2)cc1`, the negative logarithm of the EC50 (pEC50) at D(4) dopamine receptor [1] was 6.81. Further, the results for the negative logarithm of the Ki (pKi) on D(2) dopamine receptor and on D(4) dopamine receptor [3] were 5.88 and 8.57, respectively.

The compound `COc1ccccc1N1CCN(Cc2nc3ccccc3[nH]2)CC1` gave a pEC50 on D(4) dopamine receptor [1] of 8.25. This compound also had a negative logarithm of the Ki (pKi) on D(4) dopamine receptor [3] of 8.37.

In assay [2], `c1ccc2[nH]c(CN3CCN(c4ccncc4)CC3)nc2c1` returned an Efficacy of 4.8%. This compound also showed a pKi at D(4) dopamine receptor [3] below 5.00.

Take `c1cncc(N2CCN(Cc3nc4ccccc4[nH]3)CC2)c1`: in assay [2], the Efficacy worked out at 24.9%. This compound also had a pKi on D(4) dopamine receptor [3] of 6.42.

In assay [2], `COc1ccc(N2CCN(Cc3nc4ccccc4[nH]3)CC2)cc1` yielded an Efficacy of 4.8%. This compound showed a pKi on D(4) dopamine receptor [3] of 7.69.

The compound `COc1cccc(N2CCN(Cc3nc4ccccc4[nH]3)CC2)c1` came in with an Efficacy in assay [2] of 5%. At D(4) dopamine receptor [3], this compound gave a pKi of 7.58.

At D(4) dopamine receptor [1], `Clc1ccccc1N1CCN(Cc2nc3ccccc3[nH]2)CC1` had a pEC50 of 9.00. At D(4) dopamine receptor [3], this compound showed a negative-log Ki (pKi) of 8.07.

`Clc1ccccc1N1CCN(Cc2nc3ccc[nH]c-3n2)CC1`: the pEC50 on D(4) dopamine receptor [1] was 5.00. Further, the pKi was below 5.00 at D(2) dopamine receptor and 6.14 on D(4) dopamine receptor [3].

For `Fc1ccc(N2CCN(Cc3nc4ccccc4[nH]3)CC2)cc1`, the Efficacy in assay [2] came to 9.9%. The pKi at D(4) dopamine receptor [3] is 7.10.
